Screening data from PubChem BioAssay.
TDP2 inh: blocks human TDP2 phosphodiesterase activity. O95551. recombinant TDP2, T5PNP hydrolysis, p-nitrophenol absorbance 415 nm. inhibition, % at 12.8 µM. 0.34% of 370,000 active;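 active means inhibition above the mean of all tested compounds plus 3 SD, set per campaign, cut at about 25% in these data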
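Material: recombinant human TDP2; quantity: TDP2 enzyme at 120 nM final; medium: Tris-HCl pH 7.5 with MgCl2; compound: single concentration, 12.8 µM nominal, with 1% DMSO; incubation: 2 h enzyme incubation at 37 °C; signal: epi absorbance; measure: percent inhibition; benchmarks: high control without enzyme, low control DMSO plus TDP2; repeats: singlicate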
LEDGF integ inh: blocks HIV-1 LEDGF/p75-dependent DNA integration; AID 743269; TR-FRET IN-LEDGF/p75 DNA integration, Eu/Cy5; 0.64% of 370,000 active; inhibition, % at 3.7 µM;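 active means inhibition above the screen-wide mean plus 3 SD, cut at about 13% in these data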;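 further: signal is the Cy5 over europium emission ratio at 671 and 618 nm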
UHRF1 MBD2 ctr: UHRF1 methyl-DNA binding inhibition; Q96T88; UHRF1 binding to methylated oligo, TR-FRET; inhibition, % at 4.4 µM; 0.75% of 370,000 active; AID 687016; in the data active means inhibition above about 21%;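 further: UHRF1 SRA domain binding a hemimethylated CpG hairpin DNA probe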
MBD2 DNA inh: MBD2-methylated oligo binding inhibition; AID 686964; Q9UBB5; TR-FRET, MBD2 binding to methylated oligonucleotide; inhibition, % at 4.4 µM; 0.31% of 370,000 active; in the data active means inhibition above about 13%
Target sequence (Q9UBB5 whole entry, looked up): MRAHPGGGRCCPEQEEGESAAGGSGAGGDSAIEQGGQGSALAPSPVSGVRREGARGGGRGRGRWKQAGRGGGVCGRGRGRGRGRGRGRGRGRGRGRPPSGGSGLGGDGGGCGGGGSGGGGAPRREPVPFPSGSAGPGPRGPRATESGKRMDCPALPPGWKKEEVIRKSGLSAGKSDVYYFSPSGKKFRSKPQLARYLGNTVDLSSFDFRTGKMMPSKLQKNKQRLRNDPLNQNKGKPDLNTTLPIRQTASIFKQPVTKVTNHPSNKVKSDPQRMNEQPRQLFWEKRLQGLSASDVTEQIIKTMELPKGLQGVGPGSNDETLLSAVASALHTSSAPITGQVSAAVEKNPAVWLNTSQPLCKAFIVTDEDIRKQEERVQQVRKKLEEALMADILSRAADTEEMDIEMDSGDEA
Rin1 Abl inh: inhibitors of human Rin1-Abl protein interaction | TR-FRET Rin1/Abl binding, biochemical | inhibition, % at 7.35 µM | 0.4% of 360,000 active | AID 588664; in the data active means inhibition above about 5%, passing the limit was not always enough
Rin1-Abl confirm: confirmation of inhibitors of human Rin1-Abl interaction. shares compounds with Rin1 Abl inh. inhibition, % at 7.35 µM. TR-FRET Rin1-Abl binding, purified proteins. 49% of 1,300 active
GFP quencher: GFP fluorescence interference artifact; shares compounds with Rin1 Abl inh; inhibitors/quenchers counterscreen; 8.5% of 1,300 active; inhibition, % at 6.75 µM;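 further: ABL1-eGFP fusion protein alone without its partner RIN1-SBP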
GFP quench DR: GFP fluorescence interference dose response; shares compounds with Rin1 Abl inh; GFP fluorescence interference/quenching counterscreen; IC50, µM; 230 tested, under 10 active; call rule not given here;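 further: ABL1-eGFP fusion protein alone without its RIN1 binding partner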
Numbers stand for hits; - = inactive; . = no result shown; ! = a repeat was not active. Rows were chosen to be rich in hits. Some 1.9% of all compounds tested hit in one or more screens of this group. Unless noted, no stated cut-off is given here; in the data, active means inhibition above about 6.5%; inactive means the rest.

SMILES	TDP2 inh	LEDGF integ inh	UHRF1 MBD2 ctr	MBD2 DNA inh	Rin1 Abl inh	Rin1-Abl confirm	GFP quencher	others
COc1ccc(S[C@]2(C(=O)N3CCCC3)CC(=O)N(S(=O)(=O)c3ccc(F)cc3)[C@@H]2c2ccc(OC)cc2)cc1	-	-	-	-	.	.	.
COc1ccc(CN=CC2=C(O)CNC2=O)cc1	-	-	-	-	34.1	43.3	-
CC(=O)Oc1ccc2c(=O)c(Oc3ccccc3)coc2c1OC(C)=O	-	-	-	-	5.5	-	-
OCCN1CCN(c2ncnc3c2sc2nc(N4CCOCC4)c4c(c23)CCC4)CC1	-	-	-	-	14.5	22.8	-	GFP quench DR=-
O=C(CN1CCCC1)Nc1cccc(Cl)c1	-	-	-	-	-	.	.
CCC[C@H]1[C@@H](NC(=O)c2ccc(Cl)cc2)CC[C@@]23CCCN2C(=O)CCC[C@@H]13	-	-	-	-	.	.	.
C#CCO[C@@H]1C[C@H](n2ccc(NC(=O)c3ccccc3)nc2=O)O[C@@H]1CO	-	-	-	-	10.2	-	-
CC1CCCN(S(=O)(=O)c2ccc(C(=O)Nc3nnc(C4=COCCO4)o3)cc2)C1 (configuration not stated)	-	-	-	-	-	.	.
O=C(c1ccccc1)N1CCN(c2ccc(NCc3ccc4c(c3)OCO4)cc2)CC1	-	-	-	-	12.4	12.0	-
COc1ccc(CN2CCC(CNC(=O)Nc3ccc(C)c(F)c3)CC2)cc1	-	-	-	-	.	.	.
CC1(c2ccccc2)NC(=O)N(CC(=O)Nc2ccc3c(c2)CCC3)C1=O (configuration not stated)	-	-	-	-	8.2	-	-
CCC(=O)Nc1ccc(Cl)cc1C(=O)c1ccc[nH]1	-	-	-	-	.	.	.
O=c1c(O[C@@H]2O[C@H](CO)[C@@H](O)[C@H](O)[C@H]2O)c(-c2ccc(O)cc2)oc2cc(O)cc(O)c12	.	.	.	.	-	.	.
CCOc1ccc(C(=O)OCC(=O)Nc2ccc(SC(F)F)cc2)cc1OCC	-	-	-	-	8.1	-	-
Cc1cc(C)cc(OCc2nnc(SCC(=O)c3ccc(Br)cc3)o2)c1	-	-	-	-	4.7	-	-
CC(=O)NC(c1cccs1)c1cc(F)c2cccnc2c1O (configuration not stated)	-	-	-	-	17.4	13.2	-
COc1ccc(-c2noc(C3CCCN(C(=O)N[C@@H]4C[C@H]4c4ccccc4)C3)n2)cc1 (some centres not stated)	-	-	-	-	.	.	.
C[C@H](CO)N1C[C@H](C)[C@@H](CN(C)Cc2ccc(-c3ccccc3)cc2)Oc2c(NC(=O)c3ccncc3)cccc2C1=O	-	-	-	-	22	27	-
CCOC(=O)c1ccc(N[C@@H]2CCN3C(=O)c4ccccc4[C@@H]3C[C@H]2O)cc1	-	-	-	-	-	.	.
O=C(C(Cl)Cl)N1CCN(Cc2ccc3c(c2)OCO3)CC1	-	-	-	-	6.9	-	-
COc1ccc(CN2C[C@@H](CO)O[C@@H](n3cnc4c(NC5CCC5)ncnc43)C2)cc1	-	-	-	-	12	11	-
Nn1c(SCC(=O)N2CCOCC2)nnc1-c1cc(-c2ccc(Cl)cc2)n[nH]1	-	-	-	-	.	.	.
Fc1cccc(Cl)c1CNCCCSc1ncccn1	-	-	-	-	6.9	-	-
COc1ccc(C2c3c4c(n(C)c3CCN2C)CCN(C)C4c2ccc(OC)cc2)cc1 (configuration not stated)	-	-	-	-	6.5	-	-
OCCN(CCO)c1ncnc2c1sc1nc(N3CCOCC3)c3c(c12)CCCC3	-	-	-	-	10.8	8.3	-
O=C(Cc1ccc(NC(=O)C2CCN(C(=O)C3CCC3)CC2)cc1)Nc1ccc(C(=O)N2CCOCC2)cc1	-	-	-	-	23	21	-	GFP quench DR=-
COc1ccc(OC)c2sc(N3CCN(c4ccccc4)CC3)nc12	-	-	-	-	-	.	.
O=C(O)/C=C/C(=O)Nc1ccc(-n2ccc(C(F)(F)F)n2)cc1	-	-	-	-	6.4	-	-
